Experimental data published in ChEMBL document CHEMBL1140733, “Comprehensive study of sansalvamide A derivatives and their structure-activity relationships against drug-resistant colon cancer cell lines” (J Med Chem, 2008).
Square brackets hold non-standard residues; d marks the D form. Peptide text beside a SMILES is read from it. * marks the point of attachment. dNMeF = CN[C@H](Cc1ccccc1)C(=O)O; Cbz = O=C(OCc1ccccc1)*; Bn = c1ccc(C*)cc1

What was measured:
HCT-116 [1] = experiment: Cytotoxicity against multidrug-resistant human HCT116 cells by thymidine incorporation assay; type: functional, cell-based
Procedure, shortened: (§1)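 Cells (3000/well) were plated in IMDM (HCT-116), RPMI 1640 (HCT-15) or MEM (WS-1), each with L-glutamine, 10% FBS and 0.1% penicillin-streptomycin. Compounds in DMSO (1% in all wells) were added after about 6 h and left for 72 h, with 3H-thymidine pulsed for the last 16 h. Uptake was scintillation-counted against DMSO controls. IC50 came from four-concentration curves, three experiments in quadruplicate.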

HCT-15 [2] = experiment: Cytotoxicity against multidrug-resistant human HCT15 cells by thymidine incorporation assay; type: functional, cell-based; procedure, shortened: as §1
HCT-116 [3] = experiment: Cytotoxicity against multidrug-resistant human HCT116 cells at 1 uM by thymidine incorporation assay; type: functional
Procedure, shortened: (§2)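 HCT-116 cells were grown in IMDM and HCT-15 in RPMI 1640, each with L-glutamine, 10% FBS and penicillin-streptomycin, at 3000 cells/well. Compound was applied at 1 µM in 1% DMSO for 72 h total, with 3H-thymidine added for the final 16 h. Percent growth inhibition versus DMSO controls was scintillation-counted, averaging three wells in each of three assays.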

HCT-15 [4] = experiment: Cytotoxicity against multidrug-resistant human HCT15 cells at 1 uM by thymidine incorporation assay; type: functional; procedure, shortened: as §2

Structure (SMILES) | IC50 (HCT-116 [1]) [µM] | IC50 (HCT-15 [2]) [µM] | inhibition at 1 µM (HCT-116 [3]) [%] | inhibition at 1 µM (HCT-15 [4]) [%]
CC(C)C[C@@H]1NC(=O)[C@H](Cc2ccccc2)NC(=O)[C@H](CC(C)C)N(C)C(=O)[C@H](C(C)C)NC(=O)[C@H](CC(C)C)NC1=O (HELM PEPTIDE1{F.L.L.V.[meL]}$PEPTIDE1,PEPTIDE1,1:R1-5:R2$$$V2.0) | > 50 | > 50 | 20 | 3
CC(C)C[C@@H]1NC(=O)[C@H](CC(C)C)NC(=O)[C@H](Cc2ccccc2)N(C)C(=O)[C@H](CC(C)C)NC(=O)[C@H](C(C)C)NC1=O (HELM PEPTIDE1{[meF].L.L.V.L}$PEPTIDE1,PEPTIDE1,1:R1-5:R2$$$V2.0) | > 50 | > 50 | 2 | 18
CC(C)C[C@@H]1NC(=O)[C@@H](C(C)C)N(C)C(=O)[C@H](CC(C)C)NC(=O)[C@@H](CC(C)C)NC(=O)[C@H](Cc2ccccc2)NC1=O (HELM PEPTIDE1{F.[dL].L.[CC(C)[C@H](C(=O)[*:2])N(C)[*:1]].L}$PEPTIDE1,PEPTIDE1,1:R1-5:R2$$$V2.0) | – | – | 38 | 14
CC(C)C[C@@H]1NC(=O)[C@@H](Cc2ccccc2)NC(=O)[C@@H](CC(C)C)NC(=O)[C@@H](C(C)C)NC(=O)[C@H](CCCCNC(=O)OCc2ccccc2)NC1=O (cyclo(K(Cbz)[dV][dL][dF]L)) | – | – | 22 | 13
CC(C)C[C@@H]1NC(=O)[C@@H](Cc2ccccc2)NC(=O)[C@H](C(C)C)NC(=O)[C@@H](CC(C)C)NC(=O)[C@@H](CC(C)C)NC1=O (HELM PEPTIDE1{L.[dL].[dL].V.[dF]}$PEPTIDE1,PEPTIDE1,1:R1-5:R2$$$V2.0) | – | – | 32 | 0
CC(C)C[C@@H]1NC(=O)[C@H](Cc2ccccc2)NC(=O)[C@H](CC(C)C)NC(=O)[C@H](C(C)C)NC(=O)[C@@H](CC(C)C)NC1=O (HELM PEPTIDE1{F.L.[dL].V.L}$PEPTIDE1,PEPTIDE1,1:R1-5:R2$$$V2.0) | – | – | 0 | 15
CC(C)C[C@@H]1C(=O)N[C@H](CC(C)C)C(=O)N[C@H](C(C)C)C(=O)N[C@H](CC(C)C)C(=O)N[C@H](Cc2ccccc2)C(=O)N1C (HELM PEPTIDE1{[dF].[CC(C)C[C@H](C(=O)[*:2])N(C)[*:1]].[dL].[dV].[dL]}$PEPTIDE1,PEPTIDE1,1:R1-5:R2$$$V2.0) | – | – | 42 | 28
CC(C)C[C@@H]1NC(=O)[C@H](CC(C)C)NC(=O)[C@@H](Cc2ccccc2)NC(=O)[C@H](CC(C)C)NC(=O)[C@H](C(C)C)NC1=O (HELM PEPTIDE1{L.L.V.L.[dF]}$PEPTIDE1,PEPTIDE1,1:R1-5:R2$$$V2.0) | > 50 | > 50 | 30 | 26
CC(C)C[C@H]1NC(=O)[C@@H](Cc2ccccc2)NC(=O)[C@@H](CC(C)C)NC(=O)[C@@H](C(C)C)NC(=O)[C@@H](CC(C)C)NC1=O (HELM PEPTIDE1{[dF].[dL].[dL].[dV].[dL]}$PEPTIDE1,PEPTIDE1,1:R1-5:R2$$$V2.0) | – | – | 27 | 15
CC(C)C[C@@H]1NC(=O)[C@H](C(C)C)NC(=O)[C@H](CC(C)C)NC(=O)[C@@H](CC(C)C)NC(=O)[C@H](Cc2ccccc2)NC1=O (HELM PEPTIDE1{F.[dL].L.V.L}$PEPTIDE1,PEPTIDE1,1:R1-5:R2$$$V2.0) | – | – | 45 | 10
CC(C)[C@@H]1NC(=O)[C@H](Cc2ccccc2)NC(=O)[C@H](C(C)C)NC(=O)[C@@H](COCc2ccccc2)NC(=O)[C@H](C(C)C)NC1=O (cyclo(FVV[dS](Bn)V)) | – | – | 17 | 14
CC(C)C[C@@H]1NC(=O)[C@H](CC(C)C)NC(=O)[C@@H](Cc2ccccc2)NC(=O)[C@@H](CC(C)C)NC(=O)[C@@H](C(C)C)NC1=O (HELM PEPTIDE1{L.L.[dV].[dL].[dF]}$PEPTIDE1,PEPTIDE1,1:R1-5:R2$$$V2.0) | – | – | 44 | 35
CC(C)C[C@@H]1NC(=O)[C@H](Cc2ccccc2)NC(=O)[C@H](CC(C)C)NC(=O)[C@@H](CO)NC(=O)[C@H](CC(C)C)NC1=O (HELM PEPTIDE1{F.L.L.[dS].L}$PEPTIDE1,PEPTIDE1,1:R1-5:R2$$$V2.0) | – | – | 0 | 11
CC(C)C[C@@H]1NC(=O)[C@H](C(C)C)NC(=O)[C@H](CC(C)C)N(C)C(=O)[C@@H](CC(C)C)NC(=O)[C@H](Cc2ccccc2)NC1=O (HELM PEPTIDE1{F.[dL].[meL].V.L}$PEPTIDE1,PEPTIDE1,1:R1-5:R2$$$V2.0) | – | – | 23 | 30
CC[C@H]1NC(=O)[C@H](C(C)C)NC(=O)[C@H](C(C)C)NC(=O)[C@H](Cc2ccccc2)NC(=O)[C@H](C(C)C)NC1=O (HELM PEPTIDE1{F.V.V.[CC[C@@H](N[*:1])C(=O)[*:2]].V}$PEPTIDE1,PEPTIDE1,1:R1-5:R2$$$V2.0) | – | – | 16 | 2
CC(C)C[C@@H]1NC(=O)[C@H](Cc2ccccc2)NC(=O)[C@@H](Cc2ccccc2)N(C)C(=O)[C@H](C(C)C)NC(=O)[C@H](CCCCNC(=O)OCc2ccccc2)NC1=O (cyclo(FLK(Cbz)V[dNMeF])) | – | – | 38 | 14
CC(C)[C@@H]1NC(=O)[C@H](Cc2ccccc2)NC(=O)[C@H](C(C)C)NC(=O)[C@@H](CO)NC(=O)[C@H](C(C)C)NC1=O (HELM PEPTIDE1{F.V.V.[dS].V}$PEPTIDE1,PEPTIDE1,1:R1-5:R2$$$V2.0) | – | – | 18 | 13
CC(C)C[C@@H]1NC(=O)[C@@H](Cc2ccccc2)NC(=O)[C@@H](CC(C)C)NC(=O)[C@@H](C(C)C)NC(=O)[C@H](CCCCN)NC1=O (HELM PEPTIDE1{K.[dV].[dL].[dF].L}$PEPTIDE1,PEPTIDE1,1:R1-5:R2$$$V2.0) | – | – | 2 | 17
CC(C)[C@@H]1NC(=O)[C@H](Cc2ccccc2)NC(=O)[C@@H](COCc2ccccc2)NC(=O)[C@H](C(C)C)NC(=O)[C@H](C(C)C)NC1=O (cyclo(FVVV[dS](Bn))) | – | – | 25 | 30
CC(C)C[C@@H]1NC(=O)[C@H](Cc2ccccc2)NC(=O)[C@H](CC(C)C)NC(=O)[C@H](C(C)C)NC(=O)[C@H](CCCCN)NC1=O (HELM PEPTIDE1{F.L.K.V.L}$PEPTIDE1,PEPTIDE1,1:R1-5:R2$$$V2.0) | – | – | 23 | 15
CC(C)C[C@@H]1NC(=O)[C@H](Cc2ccccc2)NC(=O)[C@H](CC(C)C)NC(=O)[C@@H](C(C)C)NC(=O)[C@H](CCCCNC(=O)OCc2ccccc2)NC1=O (cyclo(FLK(Cbz)[dV]L)) | – | – | 16 | 3
CC(C)C[C@@H]1NC(=O)[C@H](Cc2ccccc2)NC(=O)[C@@H](CO)NC(=O)[C@H](C(C)C)NC(=O)[C@H](CC(C)C)NC1=O (HELM PEPTIDE1{F.L.L.V.[dS]}$PEPTIDE1,PEPTIDE1,1:R1-5:R2$$$V2.0) | – | – | 37 | 3
CC(C)C[C@@H]1NC(=O)[C@H](Cc2ccccc2)NC(=O)[C@H](CC(C)C)NC(=O)[C@@H](Cc2ccccc2)NC(=O)[C@H](CC(C)C)NC1=O (HELM PEPTIDE1{F.L.L.[dF].L}$PEPTIDE1,PEPTIDE1,1:R1-5:R2$$$V2.0) | – | – | 11 | 11
CC(C)[C@@H]1NC(=O)[C@H](Cc2ccccc2)NC(=O)[C@H](C(C)C)NC(=O)[C@@H](C(C)C)NC(=O)[C@H](C(C)C)NC1=O (HELM PEPTIDE1{F.V.V.[dV].V}$PEPTIDE1,PEPTIDE1,1:R1-5:R2$$$V2.0) | – | – | 19 | 1
CC(C)C[C@@H]1NC(=O)[C@H](Cc2ccccc2)NC(=O)[C@@H](Cc2ccccc2)N(C)C(=O)[C@H](C(C)C)NC(=O)[C@H](CCCCN)NC1=O (HELM PEPTIDE1{F.L.K.V.[CN([C@H](Cc1ccccc1)C(=O)[*:2])[*:1]]}$PEPTIDE1,PEPTIDE1,1:R1-5:R2$$$V2.0) | – | – | 30 | 26
CC(C)C[C@@H]1NC(=O)[C@H](Cc2ccccc2)NC(=O)[C@@H](CC(C)C)N(C)C(=O)[C@H](C(C)C)NC(=O)[C@H](CC(C)C)NC1=O (HELM PEPTIDE1{F.L.L.V.[CC(C)C[C@H](C(=O)[*:2])N(C)[*:1]]}$PEPTIDE1,PEPTIDE1,1:R1-5:R2$$$V2.0) | > 50 | > 50 | 25 | 33
CC[C@H]1NC(=O)[C@H](CC(C)C)NC(=O)[C@H](CC(C)C)NC(=O)[C@H](Cc2ccccc2)NC(=O)[C@H](CC(C)C)NC1=O (HELM PEPTIDE1{F.L.L.[CC[C@@H](N[*:1])C(=O)[*:2]].L}$PEPTIDE1,PEPTIDE1,1:R1-5:R2$$$V2.0) | – | – | 17 | 20
CC(C)C[C@@H]1NC(=O)[C@H](C(C)C)N(C)C(=O)[C@H](CC(C)C)NC(=O)[C@H](CC(C)C)N(C)C(=O)[C@H](Cc2ccccc2)NC1=O (HELM PEPTIDE1{F.[meL].L.[meV].L}$PEPTIDE1,PEPTIDE1,1:R1-5:R2$$$V2.0) | – | – | 18 | 15
CC(C)C[C@@H]1NC(=O)[C@H](Cc2ccccc2)NC(=O)[C@@H](CC(C)C)NC(=O)[C@H](C(C)C)NC(=O)[C@H](CC(C)C)NC1=O (HELM PEPTIDE1{F.L.L.V.[dL]}$PEPTIDE1,PEPTIDE1,1:R1-5:R2$$$V2.0) | > 50 | > 50 | 18 | 10
CC(C)[C@@H]1NC(=O)[C@H](Cc2ccccc2)NC(=O)[C@@H](CO)NC(=O)[C@H](C(C)C)NC(=O)[C@H](C(C)C)NC1=O (HELM PEPTIDE1{F.V.V.V.[dS]}$PEPTIDE1,PEPTIDE1,1:R1-5:R2$$$V2.0) | – | – | 0 | 18
